Shown are actives, neighbours in structure and some others; about 7.4% of the full set was active somewhere.
JNK3 inh = inhibitors of human JNK3 kinase; purified JNK3 kinase activity, HTS; P53779; AID 746; inhibition, % at 8 µM; 60,000 compounds, 0.61% hits; in the data active = inhibition above about 17%
M1 agonist = M1 muscarinic receptor agonism. CHO-M1 cells, Fluo-4 calcium fluorescence, agonist mode; active compounds read high. B-score at 10 µM. 64,000 compounds, 3% hits. AID 626;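 active = fluorescence rise, raw or as B-score row- and column-corrected plate score, outside the 99.7% band of its plate's samples, either direction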
S1P1 ag pot = agonists and agonism potentiators of human S1P1 receptor; S1P1 CRE-bla cells, forskolin, beta-lactamase FRET, potentiator mode; S1P1 agonist co-added at EC20, 2 nM; 100% = saturating reference agonist, 0% = basal; P21453; 56,000 compounds, 0.57% hits; activation, % at 9.5 µM;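 active = activation above a cutoff set at the mean activation of all tested compounds plus 3 SD, cut at about 54% in these data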;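 also: forskolin at 4 µM as EC80 and the EC20 agonist is SEW2871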
M1 antagonist = blocks the rat M1 muscarinic receptor response to acetylcholine; CHO-M1 cells, Fluo-4 calcium, ACh EC80 antagonist mode; active compounds read low; B-score at 10 µM; 64,000 compounds, 3.4% hits; AID 628;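 active = calcium fluorescence response, raw or row-and-column corrected B-score, differing from the plate sample mean either way at a set confidence level, mostly lower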
Jurkat viability = cytotoxic compounds reducing Jurkat cell viability | Jurkat E6.1 viability, ATP luminescence, 48 h | inhibition, % at 4 µM | 56,000 compounds, 1.2% hits;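 active = inhibition above the mean inhibition of all tested compounds plus 3 SD, cut at about 28% in these data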
S1P3 ag = S1P3 (human) receptor agonism. Q99500. S1P3 NFAT-BLA reporter cells, FRET ratio; relative to 1 µM S1P, basal subtracted. activation, % at 4.5 µM. 60,000 compounds, 0.1% hits. AID 373;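 active = activation above the screen-wide mean plus 3 SD, cut at about 4.5% in these data, passing the limit was not always enough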
Target sequence (Q99500 whole entry, looked up): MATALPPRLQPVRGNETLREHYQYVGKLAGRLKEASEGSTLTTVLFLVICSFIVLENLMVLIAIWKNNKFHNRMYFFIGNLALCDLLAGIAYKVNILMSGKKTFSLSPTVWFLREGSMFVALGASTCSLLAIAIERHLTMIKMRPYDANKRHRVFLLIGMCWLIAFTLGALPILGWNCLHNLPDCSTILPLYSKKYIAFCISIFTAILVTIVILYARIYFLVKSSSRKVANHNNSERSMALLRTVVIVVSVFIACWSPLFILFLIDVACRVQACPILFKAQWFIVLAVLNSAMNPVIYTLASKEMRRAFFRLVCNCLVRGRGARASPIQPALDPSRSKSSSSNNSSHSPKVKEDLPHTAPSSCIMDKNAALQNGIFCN
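Benchmarks: high control 1 µM S1P / System: stable CHO line with human S1P3, Gα16, NFAT-BLA reporter / Dosing: single compound concentration, 4.5 µM final / Timing: 4 h compound at 37 °C, 2 h substrate at RT / Measured by: FRET β-lactamase substrate fluorescence, excitation 405 nm, 460/535 nm emission ratio, background-subtracted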
M1 agonist conf = rat M1 muscarinic agonism, confirmation; shares compounds with M1 agonist; 1,700 compounds, 19% hits; CHO-M1 cells, Fluo-4 calcium fluorescence, agonist mode; actives lie on both sides; fluorescence change (max-min) at 10 µM; AID 1488;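 active = fluorescence change differs from the solvent-only DMSO control mean at a set confidence level in both duplicate runs; inconclusive = differs from solvent-only control mean in just one of two runs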;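 also: an EC20 dose of acetylcholine follows compound addition during the same imaging run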
M4 agonist ctr = rat M4 muscarinic agonism, M1 counter-screen; 1,700 compounds, 9% hits; fluorescence change (max-min) at 10 µM; AID 1741; CHO M4/Gqi5 cells, Fluo-4 calcium fluorescence, agonist mode; actives lie on both sides; shares compounds with M1 agonist;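 active = fluorescence change differing from the plate's solvent-only control wells at 99.7% confidence in both duplicates, whether higher or lower; inconclusive = differs from solvent controls in only one of two duplicates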
Hits are given with their value; i = inactive; ? = inconclusive; nt = not tested or not shown.

SMILES	JNK3 inh	M1 agonist	S1P1 ag pot	M1 antagonist	Jurkat viability	S1P3 ag	M1 agonist conf	M4 agonist ctr
COc1ccc(CCNC(=O)c2ccc3nc(-c4ccco4)c(-c4ccco4)nc3c2)cc1OC	i	8.51	i	i	i	i	i	i
CCn1nc(NC(=O)c2ccccn2)c2cc3cc(C)ccc3nc21	i	i	i	i	i	i	nt	nt
Oc1ccc(CNc2ccc(F)cc2)c2cccnc12	i	21.9	i	i	i	i	i	?
CC(=O)c1ccc(Cc2cnc(N)s2)cc1	i	2.9	nt	i	i	i	i	i
Cc1ccc(S(=O)(=O)N2CCN(C(=O)CN3CCOCC3)C2c2ccccc2)cc1 (stereo not drawn)	i	6.19	i	i	i	i	i	i
O=C(O)c1ccccc1NCN1C(=O)C2CC=C(Cl)CC2C1=O (stereo not drawn)	i	-2.19	i	i	i	i	-25.6	?
CSC1=NC(NCCCO)c2c(sc3c2CC(C)(C)OC3)N1 (stereo not drawn)	i	i	i	i	i	i	nt	nt
N#CC1=C(SCc2ccccc2)NC(=O)CC1c1ccco1 (stereo not drawn)	i	4.3	i	i	i	i	i	?
C=CCn1c(=O)c2ccccc2n2c(SCc3nc(N)nc(Nc4ccccc4C)n3)nnc12	i	3.99	i	i	i	i	?	i
Cn1nc(CC(=O)Nc2cccnc2N2CCOCC2)c2ccccc2c1=O	nt	i	nt	i	nt	nt	nt	nt
CCCCNC(=O)c1cc2c(=O)n3cccc(C)c3nc2n(CCN2CCOCC2)c1=N	i	nt	i	nt	i	i	nt	nt
Cc1ccccc1OCC(=O)Nc1cccc(NC(=O)c2ccco2)c1	i	7	i	i	i	i	?	?
CC(=NCCc1ccccc1)C1=C(O)COC1=O	i	i	i	i	i	i	nt	nt
c1ccc(CCNc2ncnc3nc[nH]c23)cc1	i	i	i	i	i	i	nt	nt
CC1(C)Cc2nc3sc4c(N(CCO)CCO)ncnc4c3cc2CO1	i	2.84	i	i	nt	i	?	i
COc1ccc(S(=O)(=O)NCCCCNS(=O)(=O)c2ccc(OC)cc2)cc1	i	-4.2	i	i	i	i	i	i
CCCOc1ccc(C2c3c(oc4ccccc4c3=O)C(=O)N2CCCN2CCOCC2)cc1 (stereo not drawn)	i	i	i	i	i	i	nt	nt
O=C1c2ccccc2C(Nc2ccc3c(c2)OCCO3)N1Cc1ccccc1 (stereo not drawn)	i	i	i	i	i	i	nt	nt
CCOC(=O)Cc1nnc2c(Nc3ccccc3F)nc3nonc3n12	i	4.3	i	i	i	i	?	i
CCn1nc(NC(=O)c2cccnc2)c2cc3ccccc3nc21	i	5.01	i	i	nt	i	-29.9	-91.6
COCCCn1c(=NC(=O)c2ccncc2)c(C#N)cc2c(=O)n3cccc(C)c3nc21	i	129	i	i	i	i	469	363
CCOc1cc(C(=O)N2CCN(c3ccc(C(C)=O)cc3)CC2)cc(OCC)c1OCC	i	i	i	i	i	i	nt	nt
CCn1cc(S(=O)(=O)CC(=O)Nc2ccc(OC)cc2)c2ccccc21	i	i	i	i	i	i	nt	nt
C=CCN(C)CCCNC(=O)/C=N/O	i	i	i	i	nt	i	nt	nt
COC(=O)COc1ccc(S(=O)(=O)NCc2cccnc2)cc1C	i	i	nt	i	i	i	nt	nt
SMILES	JNK3 inh	M1 agonist	S1P1 ag pot	M1 antagonist	Jurkat viability	S1P3 ag	M1 agonist conf	M4 agonist ctr
COc1ccc(C2C(C(=O)NC(C)C)c3ccccc3C(=O)N2C)cc1OC (stereo not drawn)	nt	3.36	nt	i	nt	nt	i	i
COc1cc(C(=O)O)cc(Br)c1OC1CCCC1	i	i	i	i	i	i	nt	nt
O=C(Cc1nc2ccccc2s1)c1ccc(O)cc1O	i	-1.8	i	i	i	i	i	i
O=C(Nc1nnc(SCc2ccc(F)cc2)s1)c1ccco1	i	i	i	i	i	i	nt	nt
CC(=O)/C=C(\C)NCCNc1c(F)c(F)c(CO)c(F)c1F	i	i	i	i	nt	i	nt	nt
COc1ccc(NC(=O)c2nc[nH]c2C(=O)Nc2ccccc2C)cc1	i	i	i	i	i	i	nt	nt
CC(=O)c1ccc(NC(=O)c2noc3c2CCCCC3)cc1	i	i	i	i	i	i	nt	nt
Cc1nn(-c2ccccc2)c2sc(C(=O)OCN3C(=O)c4ccccc4C3=O)cc12	i	i	nt	i	i	i	nt	nt
Cc1ccc(-n2nnnc2SC(C)C(N)=O)c(C)c1 (stereo not drawn)	i	i	i	i	i	i	nt	nt
Cn1nc(CC(=O)Nc2ccc3c(c2)CCC3)c2ccccc2c1=O	i	11.1	i	i	i	i	i	i
CCOC(=O)C1CCN(S(=O)(=O)c2cccc(-c3cn4cccc(C)c4n3)c2)CC1	i	2.33	i	-3.05	i	i	i	i
Clc1nc2sccn2c1/C=N/n1cnc2ccccc21	nt	8.39	nt	i	nt	nt	i	i
Cc1nn(Cc2ccccc2)c(C)c1NC(=O)CSc1nc2sc3c(c2c(=O)n1C)CCC3	i	i	i	i	i	i	nt	nt
CCOC(=O)c1ccc(NC(=O)NC2CC3CCC(C2)N3Cc2nnnn2C(C)(C)C)cc1 (stereo not drawn)	i	i	i	i	i	i	nt	nt
CCOc1ccccc1NC(=O)c1cccc(NC(=O)c2ccco2)c1	i	5.6	i	i	81	i	i	i
CCCc1cc(C(=O)NC2CCCCC2)no1	i	i	i	i	i	i	nt	nt
CC(C)C(NC(=O)C1CCCCC1)C(=O)NC1CCN(Cc2ccccc2)CC1 (stereo not drawn)	i	i	i	i	i	i	nt	nt
CCOc1ccc(S(=O)(=O)n2ccc(C)n2)c2ccccc12	i	13.3	i	i	i	i	i	i
CCOC(=O)C1CCN(S(=O)(=O)c2cnc[nH]2)CC1	i	i	i	i	i	i	nt	nt
